Assay [1] deals with Trypanosoma cruzi. Description: Antitrypanosomal activity against Trypanosoma cruzi Tulahuan. Type of assay: functional, organism-based.
Assay [2] addresses Trypanothione reductase (Trypanosoma cruzi) (UniProt P28593). The experiment in a line: (§1) Mixed inhibition of trypanothione reductase from Trypanosoma cruzi using TSST substrate. The method, boiled down: (§2)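 E. coli JM109-expressed T. cruzi TR (3 µg/mL), 25 °C, 0.02 M HEPES pH 7.25 containing 0.15 M KCl, 1 mM EDTA and 0.1 mM NADPH. TSST as variable substrate at 30-240 µM against a series of inhibitor concentrations. Absorbance read at 340 nm. Ki and Ki′ obtained from Dixon, Lineweaver-Burk and Cornish-Bowden plots fitted to a mixed inhibition model.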

The target in assay [3] is T1, Trypanothione reductase (Trypanosoma cruzi, UniProt P28593). Described as §1. A digest of the protocol:
as §2

The subject of assay [4] is Trypanosoma brucei rhodesiense. Description: Antitrypanosomal activity against Trypanosoma brucei rhodesiense STIB900. It counts as functional, organism-based. The method, boiled down: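 STIB900 bloodstream trypomastigotes in HMI-18 + 15% HIFCS, seeded at 2 × 10⁵/mL onto drug dilutions (top 30 µg/mL), 72 h at 37 °C, 5% CO2; pentamidine reference.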
The test system of assay [5] is Plasmodium falciparum. The experiment in a line: Antimalarial activity against Plasmodium falciparum 3D7. It counts as functional, organism-based. A digest of the protocol:
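Asynchronous 3D7 cultures (65-75% rings) in RPMI 1640, 5% hematocrit, 0.5% parasitemia, 37 °C, 5% CO2; top final drug concentration 30. After 24 h, [3H]-hypoxanthine ([…]) added, then 48 h more. Plates freeze/thawed and harvested; uptake by scintillation counting; IC50 by curve fit.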

For assay [6], the system named is KB. Description: Cytotoxicity in KB cells. Type of assay: functional, cell-based. Particulars: Homo sapiens; call rule not given here.
The subject of assay [7] is Leishmania donovani. Description: Antileishmanial activity against Leishmania donovani HU3. It counts as functional, organism-based. A digest of the protocol:
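Peritoneal exudate macrophages from CD1 mice (harvested 24 h after starch induction) held 24 h in RPMI1640 + 10% HIFCS, 37 °C, 5% CO2, then infected with hamster-spleen HU3 amastigotes at 5:1. After 24 h, drug exposure for 5 days (overlay replaced day 3), top 30 µg/mL, quadruplicate. Giemsa-stained slides scored microscopically; IC50 by curve fit. Pentostam positive control.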

For assay [8], the target named is T2, Glutathione reductase, mitochondrial (Homo sapiens, UniProt P00390).
T2 sequence (P00390 whole entry): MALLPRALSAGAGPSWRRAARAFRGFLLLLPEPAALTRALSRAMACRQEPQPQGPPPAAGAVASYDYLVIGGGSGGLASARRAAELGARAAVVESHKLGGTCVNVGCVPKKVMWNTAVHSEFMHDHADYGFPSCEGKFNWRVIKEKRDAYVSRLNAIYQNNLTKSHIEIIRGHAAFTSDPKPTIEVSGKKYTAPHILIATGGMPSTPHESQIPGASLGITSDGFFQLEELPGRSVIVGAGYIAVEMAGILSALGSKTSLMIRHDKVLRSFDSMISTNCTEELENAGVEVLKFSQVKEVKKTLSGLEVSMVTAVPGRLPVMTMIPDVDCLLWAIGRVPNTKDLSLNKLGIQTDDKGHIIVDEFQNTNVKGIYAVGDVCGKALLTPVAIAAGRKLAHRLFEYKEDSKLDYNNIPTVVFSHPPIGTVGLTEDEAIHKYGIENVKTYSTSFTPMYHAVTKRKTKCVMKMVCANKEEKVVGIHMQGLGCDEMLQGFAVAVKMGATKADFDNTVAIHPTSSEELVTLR
The experiment in a line: Inhibitory activity against human glutathione reductase at 0.5 mM.

In assay [9] the target is T1, Trypanothione reductase. The experiment in a line: Linear competitive inhibition of trypanothione reductase from Trypanosoma cruzi using (ZCG.dmapa)2 substrate.
Assay [10] concerns the target T1, Trypanothione reductase. Description: Inhibitory activity against trypanothione reductase from Trypanosoma cruzi using 0.12 mM TSST substrate. A digest of the protocol:
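Recombinant T. cruzi TR overexpressed in E. coli JM109, homogeneous by SDS-PAGE. I50 read by interpolation from velocity vs inhibitor concentration, fitted to the linear competitive equation by nonlinear regression.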

Assay [11] addresses T1, Trypanothione reductase. Description: Linear competitive inhibition of trypanothione reductase from Trypanosoma cruzi using TSST substrate.

Molecules are shown by their SMILES. ≈ marks a conversion by molar mass, not a printed value. Some results are limits rather than exact numbers.

Chain of Trypanothione reductase (Trypanosoma cruzi) (P28593 whole entry, looked up): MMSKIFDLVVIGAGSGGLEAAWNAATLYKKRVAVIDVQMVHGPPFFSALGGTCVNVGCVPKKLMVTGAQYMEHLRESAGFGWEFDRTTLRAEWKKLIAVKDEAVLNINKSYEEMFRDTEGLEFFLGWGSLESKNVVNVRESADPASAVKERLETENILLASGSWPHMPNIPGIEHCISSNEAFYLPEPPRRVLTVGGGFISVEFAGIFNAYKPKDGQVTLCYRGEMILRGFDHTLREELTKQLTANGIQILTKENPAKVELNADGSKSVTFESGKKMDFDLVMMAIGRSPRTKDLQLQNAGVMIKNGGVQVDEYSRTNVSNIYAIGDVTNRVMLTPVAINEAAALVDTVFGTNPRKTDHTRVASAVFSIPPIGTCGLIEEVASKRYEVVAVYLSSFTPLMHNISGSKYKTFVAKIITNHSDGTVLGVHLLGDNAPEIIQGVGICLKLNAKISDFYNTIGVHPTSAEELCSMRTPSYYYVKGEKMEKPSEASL
T1 sequence (P28593 whole entry): as the sequence (P28593 whole entry, looked up) above

As a reminder, the IC50 is the concentration that inhibits the measured activity by half. As a reminder, the Ki is a dissociation constant, usually derived from enzyme kinetics or from competition with a known ligand. On to `CCC(=O)Nc1cc(Cl)ccc1Sc1ccccc1`, for which the IC50 in [1] was 18.3 µg/mL (≈ 62.7 µM); in [3] it was 31.6 µM; in assay [4] it was 11.3 µg/mL (≈ 38.7 µM); in assay [5], above 30 µg/mL; in [6] it was 93.1 µg/mL (≈ 319 µM); in assay [7], above 30 µg/mL. Besides, the Ki' in assay [2] turned out to be 29.3 µM. This compound had a Ki in assay [3] of 20 µM.
On to `O=C(Cc1ccccc1)Nc1cc(Cl)ccc1Sc1ccccc1`, for which the IC50 is above 30 µg/mL in [1]; 36.8 µM in assay [3]; 7.4 µg/mL (≈ 20.9 µM) in [4]; 30 µg/mL (≈ 84.8 µM) in assay [5]; above 300 µg/mL in [6]; above 30 µg/mL in [7]. Besides, the Ki' in assay [2] was 35.9 µM. Besides, the affinity in assay [3], expressed as Ki, was 24.6 µM.
`Nc1cc(Cl)ccc1Sc1ccccc1`: the IC50 is 6.7 µg/mL (≈ 28.4 µM) in assay [1]; 4.4 µg/mL (≈ 18.7 µM) in assay [4]; 11.3 µg/mL (≈ 47.9 µM) in assay [5]; 47.9 µg/mL (≈ 203 µM) in assay [6]; above 30 µg/mL in assay [7]. In [2], the Ki' came to 860 µM. In assay [3], this compound displayed a Ki of 150 µM.
In the case of `CCCC(=O)Nc1cc(Cl)ccc1Sc1ccccc1`, the IC50 in [1] was 9.4 µg/mL (≈ 30.7 µM); in [3] it was 30.5 µM; in assay [4], 14.2 µg/mL (≈ 46.4 µM); in [5] it was 19.1 µg/mL (≈ 62.5 µM); in [6], above 300 µg/mL; in assay [7], above 30 µg/mL. The compound also came in with a Ki' in assay [2] of 42.6 µM. Moreover, the Ki in assay [3] was 11.3 µM.
Consider `C[N+](C)(CCCNc1cc(Cl)ccc1Sc1ccccc1)c1ccc(Cl)c(Cl)c1`, for which the Ki entry is “Not Active” in assay [8] and 1.69 µM in assay [9].
On to `C[N+](C)(CCCNc1cc(Cl)ccc1Sc1ccccc1)C(c1ccccc1)c1ccccc1`, for which, in assay [9], the affinity corresponds to a Ki of 5.3 µM.
For the compound `O=C(Nc1cc(Cl)ccc1Sc1ccccc1)c1ccccc1`, the IC50 was 19.8 µg/mL (≈ 58.3 µM) in assay [1]; 49.6 µM in [3]; 8.7 µg/mL (≈ 25.6 µM) in assay [4]; above 30 µg/mL in assay [5]; 9 µg/mL (≈ 26.5 µM) in assay [6]; above 30 µg/mL in assay [7]. The Ki' in [2] came out at 37.7 µM. The Ki in assay [3] worked out at 24.5 µM.
Compound `C[N+](C)(CCCNc1cc(Cl)ccc1Sc1ccccc1)c1ccccc1` displayed an inhibition constant (Ki) in [9] of 14.2 µM.
In the case of `CC(C)(C)c1ccc([N+](C)(C)CCCN)cc1`, the IC50 is above 30 µg/mL in assay [1]; 600 nM in [10]; above 30 µg/mL in assay [4]; above 30 µg/mL in assay [5]; above 300 µg/mL in assay [6]; above 30 µg/mL in assay [7]. This compound also showed a Ki in [3] of 0.15 µM.
Turning to `C[N+](C)(CCCNc1cc(Cl)ccc1Sc1ccccc1)c1ccc(OCc2ccccc2)cc1`, the Ki in [9] was found to be 6.6 µM.
`O=C(Nc1cc(Cl)ccc1Sc1ccccc1)c1ccc([N+](=O)[O-])cc1`: the IC50 in [1] was above 30 µg/mL; in [3], 44.5 µM; in [4], above 30 µg/mL; in assay [5] it was above 30 µg/mL; in assay [6], 223 µg/mL (≈ 579 µM); in [7], above 30 µg/mL. In addition, the Ki' in assay [2] came out at 12.9 µM. In addition, the inhibitory constant (Ki) in assay [3] is 42.8 µM.
For `CC(C)(C)c1ccc([N+](C)(C)CCCNc2cc(Cl)ccc2Sc2ccccc2)cc1`, the IC50 in [1] is below 1.1 µg/mL; in assay [4], 0.01 µg/mL; in assay [5], 0.6 µg/mL; in assay [6] it was 2.14 µg/mL; in assay [7], 3.9 µg/mL. Moreover, the Ki is 6.5 µM in assay [9] and 2670 nM in assay [11].
For the compound `C[N+](C)(CCCN1c2ccccc2Sc2ccc(Cl)cc21)c1ccc(Cl)c(Cl)c1`, the IC50 in assay [1] was below 1.1 µg/mL; in [4] it was 0.02 µg/mL; in assay [5], 0.47 µg/mL; in assay [6], 3.5 µg/mL; in [7] it was 4 µg/mL. The compound further returned a Ki' in assay [2] of 3.5 µM. The Ki in assay [3] was 0.44 µM; in [11] it was 180 nM.
For the compound `O=[N+]([O-])c1cc(Cl)ccc1Sc1ccccc1`, the IC50 in assay [1] was 11.3 µg/mL (≈ 42.5 µM); in assay [4], 11.5 µg/mL (≈ 43.3 µM); in [5] it was 15.6 µg/mL (≈ 58.7 µM); in assay [6], 43.1 µg/mL (≈ 162 µM); in assay [7], above 30 µg/mL.
Turning to `CC(C)(C)c1ccc([N+](C)(C)CCCN2c3ccccc3Sc3ccc(Cl)cc32)cc1`, the IC50 in assay [1] was below 1.1 µg/mL; in [4], 0.02 µg/mL; in [5], 0.13 µg/mL; in [6], 2.88 µg/mL; in assay [7], 3.8 µg/mL. In addition, the inhibitory constant (Ki) stood at 66 µM in [9] and 570 nM in assay [11].

For the origin of these results see ChEMBL document CHEMBL1141222, “Antitrypanosomal, antileishmanial, and antimalarial activities of quaternary arylalkylammonium 2-amino-4-chlorophenyl phenyl sulfides, a new class of trypanothione reductase inhibitor, and of N-acyl derivatives of 2-amino-4-chlorophenyl phenyl sulfide” (J Med Chem, 2005).
